Bioassay records from PubChem BioAssay.
The list is not random: actives were taken first. Their share in the collection is about 2.4%.
Cardio protect = modulators protecting cardiomyocytes from myocardial damage; protection from H2O2 cell death, % at 20 µM; H9c2 cardiomyocytes, H2O2 injury protection, ATPLite, 2 h; 360,000 compounds, 0.63% hits;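 active = compounds giving at least 50% protection of heart cells from peroxide-induced death in the single-dose screen, raw or plate-pattern-corrected value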;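 also: 0% = DMSO wells with peroxide and 100% = DMSO wells without peroxide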
JMJD2C inh = inhibitors of human GASC-1 (JMJD2C) demethylase | AID 2099 | GST-JMJD2C(1-420) H3K9me3 demethylation, DELFIA europium | Q9H3R0 | inhibition, % at 2.35 µM | 330,000 compounds, 0.069% hits;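 active = more than half of a compound's replicate wells show inhibition beyond 50%, single wells judged on their own value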;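 also: signal counts dimethyl H3K9 product captured on neutravidin plate; 0% = median of DMSO wells and 100% = 0.3 times that DMSO median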
Target sequence (Q9H3R0 1-420 limits assumed): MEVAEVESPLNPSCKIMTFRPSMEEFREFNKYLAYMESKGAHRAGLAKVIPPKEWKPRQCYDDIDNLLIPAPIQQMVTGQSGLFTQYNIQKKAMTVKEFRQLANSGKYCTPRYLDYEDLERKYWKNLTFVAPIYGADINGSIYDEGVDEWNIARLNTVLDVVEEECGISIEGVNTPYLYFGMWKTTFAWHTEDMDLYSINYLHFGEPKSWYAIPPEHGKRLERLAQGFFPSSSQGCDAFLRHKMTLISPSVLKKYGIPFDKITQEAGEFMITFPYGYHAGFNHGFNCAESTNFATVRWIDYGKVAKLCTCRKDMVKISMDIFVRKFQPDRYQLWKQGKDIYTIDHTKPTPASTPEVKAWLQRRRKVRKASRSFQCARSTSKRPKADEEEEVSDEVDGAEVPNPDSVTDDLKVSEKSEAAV
CTSL1 counter = counter-screen for PFM18AAP inhibitors: inhibitors of F. hepatica cathepsin L1; AID 1906; 300,000 compounds, 0.49% hits; recombinant F. hepatica cathepsin L1, Z-Leu-Arg-MCA fluorescence; inhibition, % at 5.96 µM;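 active = inhibition above the mean of all tested compounds plus 3 SD, set per screening campaign, cut at about 17% in these data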;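 also: 0% = plate median of test compound wells and 100% = 1 µM Z-Phe-Ala-diazomethylketone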
p-CIP stab down = lowers stability of the mouse p/CIP coactivator protein; F442A p/CIP-EGFP cells, EGFP fluorescence, 16 h; decrease of EGFP signal, % at 10 µM; 290,000 compounds, 0.01% hits; AID 1984;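 active = EGFP signal decrease of at least 30% at 10 µM or well 3 SD below plate mean, unless failing retest; inactive = the rest, including hits failing retest or dose response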
T cruzi repl = blocks replication of Trypanosoma cruzi. inhibition, % (no concentration beside the values). 300,000 compounds, 1.4% hits. T. cruzi beta-gal in NIH3T3, luminescence, 90 h. AID 1885;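 active = mean inhibition across valid replicates above about 55%, limit read from the data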;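 also: signal also drops with host cell toxicity which is not excluded here; 0% = plate median of DMSO wells and 100% = zero luminescence signal; higher percent means less beta-gal luminescence so fewer parasites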
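System – NIH/3T3 host cells with β-galactosidase reporter T. cruzi · Doses – single 50 nL compound addition per well in DMSO · Reagent – 5000 T. cruzi trypomastigotes/well · Medium – Low-serum DMEM with 2% FBS · Timing – ≥90 h infection period, 3 h prior cell attachment · Evaluation – parasite load inhibition, % · Technique – GalScreen luminescence, 60 min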
PP5 inh = PP5 (human) phosphatase inhibition; purified PP5c, OMFP substrate fluorescence; inhibition, % at 6.7 µM; 320,000 compounds, 0.18% hits;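 active = inhibition above the campaign's mean inhibition across all tested compounds plus 3 SD, cut at about 9.5% in these data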;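 also: 0% = DMSO only and 100% = 100 µM cantharidin control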
PP5 conf = PP5 (human) inhibition, confirmation. shares compounds with PP5 inh. Purified PP5, fluorogenic phosphatase substrate, fluorescence. inhibition, % at 6.7 µM. 460 compounds, 22% hits; in the data active = inhibition above about 9.5%
PP1 inh counter = PP1 phosphatase inhibition, counter-screen for PP5 inhibitors; PP1 enzyme, fluorescent phosphatase substrate; shares compounds with PP5 inh; inhibition, % at 6.7 µM; 460 compounds, 4% hits; in the data active = inhibition above about 16%
Numbers without * were called inactive; i = inactive; ? = inconclusive; · = no result shown.

SMILES	Cardio protect	JMJD2C inh	CTSL1 counter	p-CIP stab down	T cruzi repl	PP5 inh	others
Cc1cc(C(=O)N2CCc3ccccc32)c2ccccc2n1	3	1	0	-8	1	9.8*	PP5 conf=-4;PP1 inh counter=-2
COC(=O)c1cc(S(=O)(=O)NC2CCC(C)CC2)cn1C (stereo not drawn)	3	9	1	0	0	0
Cc1cccnc1NCc1ccc(O)c2ncccc12	33	-15	-1	-1	47	4
CCN(C[C@H]1N[C@@](Cc2ccccc2)(C(=O)OC)[C@H]2C(=O)N(Cc3ccccc3)C(=O)[C@@H]12)S(=O)(=O)c1ccccc1	18	61*	·	·	·	·
CCNC(=O)COC(=O)C1C(C(=O)OCC)=C(C)NC(C)=C1C(=O)OCC	3	-22	0	-4	6	1
O=C(O)CCC(=O)c1c[nH]c2ccccc12	8	-6	-8	-2	-13	12*	PP5 conf=-6;PP1 inh counter=-2
O=C(Nc1ccc(OC(F)(F)F)cc1)C1CCCN(C(=O)c2ccc(Cl)cc2)C1 (stereo not drawn)	-13	4	·	·	·	14*	PP5 conf=4;PP1 inh counter=3
CCc1nc2ccc(C(=O)NC3CCC(C)CC3)cc2nc1CC (stereo not drawn)	8	0	-1	-8	-5	0
COC(=O)c1sc(N)c(C(=O)OC)c1COC(=O)c1c(C)noc1C	6	4	0	2	8	10*	PP5 conf=-3;PP1 inh counter=-4
CNC(=O)COc1ccccc1C(=O)Nc1ccc2c(c1)oc1ccccc12	-6	5	1	-1	24	-1
COc1cc(NC(=O)c2cccs2)ccc1NC(=O)Cc1ccccc1	10	7	1	-4	-11	1
CCN(CC)CCNC(=O)CCc1nn(C)c(=O)c2ccccc12	14	25	-2	-9	2	-1
CC1(COS(N)(=O)=O)CCCCC1	-2	0	-1	-2	-5	-2
Cc1nn(-c2ccc([N+](=O)[O-])cc2)c2c1C(c1ccc(OC(F)F)cc1)N1C(=N2)C(=O)Nc2ccccc21 (stereo not drawn)	45	17	1	-16	91*	-2
O=C(NCC(=O)N(Cc1cccs1)C(C(=O)NC1CCCC1)c1ccncc1)c1ccco1 (stereo not drawn)	0	69	-1	-3	-10	-3
COc1ccc(C(CNC(=O)c2ccc(S(=O)(=O)Nc3ccccc3OC)cc2)N2CCCC2)cc1 (stereo not drawn)	5	·	·	·	·	·
O=C(NCC1CC1)c1cc([N+](=O)[O-])cc([N+](=O)[O-])c1	4	0	0	-7	61*	-1
Nc1ccccc1C(=O)N1CCc2ccccc21	-1	-6	-1	-4	-4	10*	PP5 conf=-3;PP1 inh counter=-4
O=C(N/N=C/c1c(O)n(-c2ccccc2Cl)c(=O)c2ccccc12)C1COc2ccccc2O1 (stereo not drawn)	68*	5	0	-4	1	-3
CC(Nc1nc(-c2ccccc2)nc2ccccc12)c1ccccc1 (stereo not drawn)	-8	-8	-5	-2	25	6
COc1cc2c(cc1OC)CN(c1ccc(F)cc1[N+](=O)[O-])CC2	4	-2	4	1	-11	2
COc1ccc(S(=O)(=O)N2CCOCC2)cc1NC(=O)c1ccccc1C	-4	-46	3	5	-2	2
O=C(O)c1cccc(NC2=C(N3CCOCC3)C(=O)c3ccccc3C2=O)c1	0	13	50*	-2	-2	5
O=C(CSC1=NS(=O)(=O)c2ccccc2N1)NCc1ccc(F)cc1	-2	13	-3	·	-6	1
Cc1ccc(SCc2cc(=O)n3ccsc3n2)c(C)c1	·	-8	-2	4	-2	0
SMILES	Cardio protect	JMJD2C inh	CTSL1 counter	p-CIP stab down	T cruzi repl	PP5 inh	others
O=C(NCCc1c[nH]c2ccccc12)c1ccc([N+](=O)[O-])cc1	-4	-5	-4	8	-1	3
COC(=O)c1cnc(N2CCCN(S(=O)(=O)c3ccc(C(F)(F)F)cc3)CC2)nc1C(F)(F)F	-6	-1	2	10	55*	0
COCCNCCCOc1ccc(C(C)(C)c2ccccc2)cc1	1	19	0	1	5	2
COc1ccc2nc3c(cc2c1)c(NC(=O)C1CCCO1)nn3CC(C)C (stereo not drawn)	98*	-3	1	-5	3	1
Cn1c(=O)c2[nH]c(SCc3cccnc3)nc2n(C)c1=S	13	·	·	·	·	·
O=C(/C=C/c1cccc([N+](=O)[O-])c1)Nc1cccc(NC(=O)c2cccs2)c1	81*	-1	4	-2	-71	5
Cc1ccc(-c2c[n+](Cc3cccc(Cl)c3)c3n2CCC3)cc1	-11	4	-1	-18	67*	2
Nc1ccc(N=Nc2ccccc2O)c(N)c1	-4	12	2	·	0	12*	PP5 conf=1;PP1 inh counter=-2
COCOc1cccc(CN2CCC2(C)C(=O)Nc2cc(OC)ccc2OC)c1 (stereo not drawn)	-7	·	·	·	·	·
Cc1ccnc(NC(=O)COC(=O)c2ccc(F)cc2F)n1	-5	4	-1	-15	-6	15*	PP5 conf=-5;PP1 inh counter=-5
CC(OC(=O)Cn1[nH]c(=O)c2ccccc2c1=O)C(=O)NC1(C#N)CCCCC1 (stereo not drawn)	70*	-2	-16	·	-2	-1
N#Cc1ccc(CSc2nnc(-c3ccncc3)n2CCc2ccccc2)cc1	4	0	5	-7	65*	-7
CNC(=S)N/N=C/c1ccc(-c2ccc(C(=O)O)cc2)o1	-1	-8	9	3	?	2
CCC(=O)N1CCC1(C)C(=O)Nc1cc(OC)ccc1OC (stereo not drawn)	3	·	·	·	·	·
COc1ccc([N+](=O)[O-])cc1NC(=O)C(C)OC(=O)Cn1[nH]c(=O)c2ccccc2c1=O (stereo not drawn)	58*	8	-35	·	-2	0
COc1ccc2c(c1OC)C(=O)N(c1ccc(OCc3ccccc3)cc1)C2=O	-4	-13	-3	-6	0	-1
O=C1[C@H]2[C@@H](c3ccc(Cl)cc3)N3C(=O)N(c4cccc(F)c4)C(=O)[C@@]3(Cc3ccc(Cl)cc3)[C@H]2C(=O)N1C1CCCCC1	-3	-6	-5	3	61*	2
Nc1cc(=O)[nH]c(SCC(=O)Nc2ccc(N3CCCCC3)cc2)n1	-3	4	·	·	·	·
CC(C)N1CCN(Cc2ccc(-c3ccccc3Cl)o2)CC1CCO (stereo not drawn)	0	3	0	1	64*	2
Cc1ccc(C2c3c(C)nn(-c4ccc([N+](=O)[O-])cc4)c3N=C3C(=O)Nc4ccccc4N32)cc1 (stereo not drawn)	·	-34	-1	-21	65*	1
NC(=S)N/N=C/c1ccc(Br)o1	-2	-38	17*	-5	19	-2
